Laboratory results from ChEMBL document CHEMBL1821590, “Novel dihydropyrimidines and its pyrazole derivatives: synthesis and pharmacological screening” (Eur J Med Chem, 2011).
≈ marks a conversion by molar mass, not a printed value.

System: Bacillus subtilis
Experiment: Antimicrobial activity against Bacillus subtilis at 25 ug/ml by agar plate diffusion technique
Format: functional
Settings: read-out: IZ
How it was run: (§1)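 Agar plate diffusion against E. coli, P. aeruginosa, S. aureus and B. subtilis, with compounds at 25, 50 and 100 µg/mL. Streptomycin as standard.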

Compound	zone of inhibition at 25 µg/mL [mm]
CSc1nc(-c2cccc(O)c2O)c(C#N)c(=O)n1C	13
CCOC(=O)c1cnn(-c2nc(-c3ccc(Cl)cc3)c(C#N)c(=O)n2C)c1N	14.2

System: not listed separately
Experiment: Antioxidant activity assessed as hydrogen peroxide scavenging activity after 10 mins
Format: functional
Settings: not given
How it was run: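 H2O2 (20 mM) in PBS pH 7.4. 1 mL of sample or ascorbic acid in methanol (12.5–100 µg/mL) added to 2 mL H2O2 solution. A230 read after 10 min. % inhibition = [1 − (Vt/Vc)] × 100. Triplicate, averaged. IC50 derived from % inhibition across concentrations.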

Compound	IC50 [µg/mL]
CSc1nc(-c2cccc(O)c2O)c(C#N)c(=O)n1C	37 (≈ 128 µM)
CCOC(=O)c1cnn(-c2nc(-c3ccc(Cl)cc3)c(C#N)c(=O)n2C)c1N	94 (≈ 236 µM)

System: Aspergillus niger
Experiment: Antimicrobial activity against Aspergillus niger at 50 ug/ml by paper disc method
Format: functional
Settings: read-out: IZ
How it was run: (§2)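 Paper disc method against A. niger and C. albicans, with compounds at 25, 50 and 100 µg/mL. Amphotericin-B as standard.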

Compound	zone of inhibition at 50 µg/mL [mm]
CSc1nc(-c2cccc(O)c2O)c(C#N)c(=O)n1C	10.8
CCOC(=O)c1cnn(-c2nc(-c3ccc(Cl)cc3)c(C#N)c(=O)n2C)c1N	15.6

System: Aspergillus niger
Experiment: Antimicrobial activity against Aspergillus niger at 100 ug/ml by paper disc method
Format: functional
Settings: read-out: IZ
How it was run: as §2

Compound	zone of inhibition at 100 µg/mL [mm]
CSc1nc(-c2cccc(O)c2O)c(C#N)c(=O)n1C	17.1
CCOC(=O)c1cnn(-c2nc(-c3ccc(Cl)cc3)c(C#N)c(=O)n2C)c1N	23.8

System: Metaphire posthuma
Experiment: Anthelmintic activity against Pheretima posthuma assessed as time taken for parasite death at 0.5% w/v
Format: functional
Settings: not given
How it was run: (§3)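 Earthworms (Pheretima posthuma, spelled Perituma posthuma in text) exposed to test compounds at 0.1, 0.2 and 0.5% w/v. Albendazole served as standard, with an untreated control. Paralysis was recorded as the time until worms became motionless, then time to death was recorded, in minutes. Each value is the mean of three determinations with S.D.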

Compound	Time [min]
CSc1nc(-c2cccc(O)c2O)c(C#N)c(=O)n1C	61.02
CCOC(=O)c1cnn(-c2nc(-c3ccc(Cl)cc3)c(C#N)c(=O)n2C)c1N	56.33

System: Candida albicans
Experiment: Antimicrobial activity against Candida albicans at 25 ug/ml by paper disc method
Format: functional
Settings: read-out: IZ
How it was run: as §2

Compound	zone of inhibition at 25 µg/mL [mm]
CSc1nc(-c2cccc(O)c2O)c(C#N)c(=O)n1C	9.48
CCOC(=O)c1cnn(-c2nc(-c3ccc(Cl)cc3)c(C#N)c(=O)n2C)c1N	12.2

System: Pseudomonas aeruginosa
Experiment: Antimicrobial activity against Pseudomonas aeruginosa at 25 ug/ml by agar plate diffusion technique
Format: functional
Settings: read-out: IZ
How it was run: as §1

Compound	zone of inhibition at 25 µg/mL [mm]
CSc1nc(-c2cccc(O)c2O)c(C#N)c(=O)n1C	7.67
CCOC(=O)c1cnn(-c2nc(-c3ccc(Cl)cc3)c(C#N)c(=O)n2C)c1N	11.8

System: Staphylococcus aureus
Experiment: Antimicrobial activity against Staphylococcus aureus at 100 ug/ml by agar plate diffusion technique
Format: functional
Settings: read-out: IZ
How it was run: as §1

Compound	zone of inhibition at 100 µg/mL [mm]
CSc1nc(-c2cccc(O)c2O)c(C#N)c(=O)n1C	13.6
CCOC(=O)c1cnn(-c2nc(-c3ccc(Cl)cc3)c(C#N)c(=O)n2C)c1N	22

System: not listed separately
Experiment: Antioxidant activity assessed as nitric oxide radical scavenging activity after 150 mins
Format: functional
Settings: not given
How it was run: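 10 mM sodium nitroprusside (4 mL), PBS pH 7.4 (1 mL) and sample or ascorbic acid in DMSO (1 mL, 12.5–100 µg/mL), incubated 150 min at 25 °C. Nitrite detected with sulphanilic acid (5 min) then naphthylethylenediamine (30 min, diffused light). Read at […]. Triplicate. % inhibition = [1 − (Vt/Vc)] × 100. IC50 derived from it.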

Compound	IC50 [µg/mL]
CSc1nc(-c2cccc(O)c2O)c(C#N)c(=O)n1C	53 (≈ 183 µM)
CCOC(=O)c1cnn(-c2nc(-c3ccc(Cl)cc3)c(C#N)c(=O)n2C)c1N	87 (≈ 218 µM)

System: Bacillus subtilis
Experiment: Antimicrobial activity against Bacillus subtilis at 100 ug/ml by agar plate diffusion technique
Format: functional
Settings: read-out: IZ
How it was run: as §1

Compound	zone of inhibition at 100 µg/mL [mm]
CSc1nc(-c2cccc(O)c2O)c(C#N)c(=O)n1C	24.4
CCOC(=O)c1cnn(-c2nc(-c3ccc(Cl)cc3)c(C#N)c(=O)n2C)c1N	25.4

System: Escherichia coli
Experiment: Antimicrobial activity against Escherichia coli at 100 ug/ml by agar plate diffusion technique
Format: functional
Settings: read-out: IZ
How it was run: as §1

Compound	zone of inhibition at 100 µg/mL [mm]
CSc1nc(-c2cccc(O)c2O)c(C#N)c(=O)n1C	10.4
CCOC(=O)c1cnn(-c2nc(-c3ccc(Cl)cc3)c(C#N)c(=O)n2C)c1N	25

System: not listed separately
Experiment: Antioxidant activity assessed as inhibition of lipid peroxidation using egg lecithin liposomes incubated for 1 hr
Format: functional
Settings: not given
How it was run: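 Egg lecithin (3 mg/mL, phosphate buffer pH 7.4) sonicated 10 min to form liposomes. Sample or ascorbic acid (12.5–100 µg/mL) added. Peroxidation induced with FeCl3 and L-ascorbic acid, 1 h at 37 °C. Stopped with HCl/TCA/TBA/BHA, boiled 15 min, centrifuged, supernatant read at 532 nm. Triplicate. % inhibition vs control. IC50 derived.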

Compound	IC50 [µg/mL]
CSc1nc(-c2cccc(O)c2O)c(C#N)c(=O)n1C	41 (≈ 142 µM)
CCOC(=O)c1cnn(-c2nc(-c3ccc(Cl)cc3)c(C#N)c(=O)n2C)c1N	88 (≈ 221 µM)

System: not listed separately
Experiment: Antioxidant activity assessed as potassium ferricyanide ion reducing power after 20 mins
Format: functional
Settings: not given
How it was run: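 Oyaizu method. Samples or ascorbic acid in DMF (12.5–100 µg/mL) mixed with 0.2 M phosphate buffer pH 6.6 and 1% potassium ferricyanide, 20 min at 50 °C. 10% TCA added, centrifuged. Supernatant mixed with water and 0.1% FeCl3, read at 700 nm. % = [(Vt/Vc) − 1] × 100. IC50 derived.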

Compound	IC50 [µg/mL]
CSc1nc(-c2cccc(O)c2O)c(C#N)c(=O)n1C	48 (≈ 166 µM)
CCOC(=O)c1cnn(-c2nc(-c3ccc(Cl)cc3)c(C#N)c(=O)n2C)c1N	64 (≈ 160 µM)

System: Escherichia coli
Experiment: Antimicrobial activity against Escherichia coli at 50 ug/ml by agar plate diffusion technique
Format: functional
Settings: read-out: IZ
How it was run: as §1

Compound	zone of inhibition at 50 µg/mL [mm]
CSc1nc(-c2cccc(O)c2O)c(C#N)c(=O)n1C	8.78
CCOC(=O)c1cnn(-c2nc(-c3ccc(Cl)cc3)c(C#N)c(=O)n2C)c1N	19.5

System: Metaphire posthuma
Experiment: Anthelmintic activity against Pheretima posthuma assessed as time taken for complete parasite paralysis at 0.2% w/v
Format: functional
Settings: not given
How it was run: (§4)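 Earthworms (Pheretima posthuma) exposed to test solutions at 0.1, 0.2 and 0.5% w/v; time in minutes to complete paralysis (worms motionless) recorded. Albendazole as standard. Mean of three determinations ± S.D.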

Compound	Time [min]
CSc1nc(-c2cccc(O)c2O)c(C#N)c(=O)n1C	62.28
CCOC(=O)c1cnn(-c2nc(-c3ccc(Cl)cc3)c(C#N)c(=O)n2C)c1N	41.03

System: Metaphire posthuma
Experiment: Anthelmintic activity against Pheretima posthuma assessed as time taken for parasite death at 0.1% w/v
Format: functional
Settings: not given
How it was run: as §3

Compound	Time [min]
CSc1nc(-c2cccc(O)c2O)c(C#N)c(=O)n1C	65.29
CCOC(=O)c1cnn(-c2nc(-c3ccc(Cl)cc3)c(C#N)c(=O)n2C)c1N	64.72

System: Staphylococcus aureus
Experiment: Antimicrobial activity against Staphylococcus aureus at 25 ug/ml by agar plate diffusion technique
Format: functional
Settings: read-out: IZ
How it was run: as §1

Compound	zone of inhibition at 25 µg/mL [mm]
CSc1nc(-c2cccc(O)c2O)c(C#N)c(=O)n1C	8.7
CCOC(=O)c1cnn(-c2nc(-c3ccc(Cl)cc3)c(C#N)c(=O)n2C)c1N	13.1

System: Staphylococcus aureus
Experiment: Antimicrobial activity against Staphylococcus aureus at 50 ug/ml by agar plate diffusion technique
Format: functional
Settings: read-out: IZ
How it was run: as §1

Compound	zone of inhibition at 50 µg/mL [mm]
CSc1nc(-c2cccc(O)c2O)c(C#N)c(=O)n1C	10.6
CCOC(=O)c1cnn(-c2nc(-c3ccc(Cl)cc3)c(C#N)c(=O)n2C)c1N	17.1

System: Metaphire posthuma
Experiment: Anthelmintic activity against Pheretima posthuma assessed as time taken for complete parasite paralysis at 0.1% w/v
Format: functional
Settings: not given
How it was run: as §4

Compound	Time [min]
CSc1nc(-c2cccc(O)c2O)c(C#N)c(=O)n1C	58.04
CCOC(=O)c1cnn(-c2nc(-c3ccc(Cl)cc3)c(C#N)c(=O)n2C)c1N	49.28

System: Bacillus subtilis
Experiment: Antimicrobial activity against Bacillus subtilis at 50 ug/ml by agar plate diffusion technique
Format: functional
Settings: read-out: IZ
How it was run: as §1

Compound	zone of inhibition at 50 µg/mL [mm]
CSc1nc(-c2cccc(O)c2O)c(C#N)c(=O)n1C	15.8
CCOC(=O)c1cnn(-c2nc(-c3ccc(Cl)cc3)c(C#N)c(=O)n2C)c1N	16.7

System: Metaphire posthuma
Experiment: Anthelmintic activity against Pheretima posthuma assessed as time taken for parasite death at 0.2% w/v
Format: functional
Settings: not given
How it was run: as §3

Compound	Time [min]
CSc1nc(-c2cccc(O)c2O)c(C#N)c(=O)n1C	65.5
CCOC(=O)c1cnn(-c2nc(-c3ccc(Cl)cc3)c(C#N)c(=O)n2C)c1N	58.23

System: Candida albicans
Experiment: Antimicrobial activity against Candida albicans at 100 ug/ml by paper disc method
Format: functional
Settings: read-out: IZ
How it was run: as §2

Compound	zone of inhibition at 100 µg/mL [mm]
CSc1nc(-c2cccc(O)c2O)c(C#N)c(=O)n1C	21
CCOC(=O)c1cnn(-c2nc(-c3ccc(Cl)cc3)c(C#N)c(=O)n2C)c1N	21.8

System: Aspergillus niger
Experiment: Antimicrobial activity against Aspergillus niger at 25 ug/ml by paper disc method
Format: functional
Settings: read-out: IZ
How it was run: as §2

Compound	zone of inhibition at 25 µg/mL [mm]
CSc1nc(-c2cccc(O)c2O)c(C#N)c(=O)n1C	8.4
CCOC(=O)c1cnn(-c2nc(-c3ccc(Cl)cc3)c(C#N)c(=O)n2C)c1N	11.6

System: Pseudomonas aeruginosa
Experiment: Antimicrobial activity against Pseudomonas aeruginosa at 100 ug/ml by agar plate diffusion technique
Format: functional
Settings: read-out: IZ
How it was run: as §1

Compound	zone of inhibition at 100 µg/mL [mm]
CSc1nc(-c2cccc(O)c2O)c(C#N)c(=O)n1C	12.7
CCOC(=O)c1cnn(-c2nc(-c3ccc(Cl)cc3)c(C#N)c(=O)n2C)c1N	25.7

System: Candida albicans
Experiment: Antimicrobial activity against Candida albicans at 50 ug/ml by paper disc method
Format: functional
Settings: read-out: IZ
How it was run: as §2

Compound	zone of inhibition at 50 µg/mL [mm]
CSc1nc(-c2cccc(O)c2O)c(C#N)c(=O)n1C	13.9
CCOC(=O)c1cnn(-c2nc(-c3ccc(Cl)cc3)c(C#N)c(=O)n2C)c1N	16

System: Escherichia coli
Experiment: Antimicrobial activity against Escherichia coli at 25 ug/ml by agar plate diffusion technique
Format: functional
Settings: read-out: IZ
How it was run: as §1

Compound	zone of inhibition at 25 µg/mL [mm]
CSc1nc(-c2cccc(O)c2O)c(C#N)c(=O)n1C	7.28
CCOC(=O)c1cnn(-c2nc(-c3ccc(Cl)cc3)c(C#N)c(=O)n2C)c1N	14.7

System: not listed separately
Experiment: Antiinflammatory activity assessed as inhibition of albumin denaturation at 100 ug/ml by UV-visible spectrophotometry
Format: functional
Settings: not given
How it was run: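 Compounds dissolved in minimal DMF, diluted in PBS pH 7.4 (final DMF <2.5%). 1 mL test solution (100 µg/mL) plus 1 mL 1% albumin in PBS, 15 min at 27 ± 1 °C, then heated 10 min at 60 ± 1 °C. After cooling, turbidity read at 660 nm. % inhibition = [(Vt/Vc) − 1] × 100 against a no-drug control. Triplicate, averaged. Diclofenac standard.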

Compound	inhibition [%]
CSc1nc(-c2cccc(O)c2O)c(C#N)c(=O)n1C	44.1
CCOC(=O)c1cnn(-c2nc(-c3ccc(Cl)cc3)c(C#N)c(=O)n2C)c1N	64.6

System: Pseudomonas aeruginosa
Experiment: Antimicrobial activity against Pseudomonas aeruginosa at 50 ug/ml by agar plate diffusion technique
Format: functional
Settings: read-out: IZ
How it was run: as §1

Compound	zone of inhibition at 50 µg/mL [mm]
CSc1nc(-c2cccc(O)c2O)c(C#N)c(=O)n1C	8.12
CCOC(=O)c1cnn(-c2nc(-c3ccc(Cl)cc3)c(C#N)c(=O)n2C)c1N	17.1

System: Metaphire posthuma
Experiment: Anthelmintic activity against Pheretima posthuma assessed as time taken for complete parasite paralysis at 0.5% w/v
Format: functional
Settings: not given
How it was run: as §4

Compound	Time [min]
CSc1nc(-c2cccc(O)c2O)c(C#N)c(=O)n1C	50.1
CCOC(=O)c1cnn(-c2nc(-c3ccc(Cl)cc3)c(C#N)c(=O)n2C)c1N	34.76
